# From the M2OR odorant receptor database
# Columns and labels:
# Details in all cases: stereoisomer not certain
# [1] = target: T1, UniProt Q8VGZ2
# T1 sequence (whole entry): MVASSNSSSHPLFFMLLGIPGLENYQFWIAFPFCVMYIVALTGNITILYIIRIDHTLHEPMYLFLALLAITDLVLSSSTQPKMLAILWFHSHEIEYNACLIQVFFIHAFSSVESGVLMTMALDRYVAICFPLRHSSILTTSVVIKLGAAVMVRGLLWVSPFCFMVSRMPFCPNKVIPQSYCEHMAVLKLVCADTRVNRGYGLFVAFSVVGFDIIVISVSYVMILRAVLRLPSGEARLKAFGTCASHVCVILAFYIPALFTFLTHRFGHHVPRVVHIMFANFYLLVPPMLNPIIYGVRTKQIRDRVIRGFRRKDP
# Procedure, shortened: (§1)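 Assay methods differ from source to source, frequently being transient luciferase assays in mammalian cell lines. For each receptor–molecule pair, the label responsive (active) applies when the original authors judged the measured signal statistically different from baseline, and non-responsive (inactive) applies otherwise.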
# [2] = target: T2, UniProt Q8VGZ7
# T2 sequence (whole entry): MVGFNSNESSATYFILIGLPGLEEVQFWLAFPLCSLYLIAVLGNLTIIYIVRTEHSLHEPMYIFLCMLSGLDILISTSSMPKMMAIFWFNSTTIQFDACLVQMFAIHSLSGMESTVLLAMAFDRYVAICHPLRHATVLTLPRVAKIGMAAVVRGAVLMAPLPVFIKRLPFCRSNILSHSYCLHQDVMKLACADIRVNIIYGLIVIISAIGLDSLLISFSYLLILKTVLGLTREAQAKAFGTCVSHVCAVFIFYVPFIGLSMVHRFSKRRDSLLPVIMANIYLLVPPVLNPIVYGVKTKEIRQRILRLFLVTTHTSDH
# Procedure, shortened: as §1
# [3] = target: T3, UniProt Q8VH16
# T3 sequence (whole entry): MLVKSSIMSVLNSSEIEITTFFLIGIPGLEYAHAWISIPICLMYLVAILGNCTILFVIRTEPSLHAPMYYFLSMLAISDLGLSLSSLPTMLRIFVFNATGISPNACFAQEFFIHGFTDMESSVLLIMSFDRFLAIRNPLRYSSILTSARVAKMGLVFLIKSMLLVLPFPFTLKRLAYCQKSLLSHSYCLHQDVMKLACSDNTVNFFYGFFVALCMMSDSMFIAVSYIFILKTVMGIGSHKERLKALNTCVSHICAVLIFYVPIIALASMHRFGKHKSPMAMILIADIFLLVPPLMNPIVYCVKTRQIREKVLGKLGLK
# Procedure, shortened: as §1
# [4] = target: T4, UniProt Q8VH20
# T4 sequence (whole entry): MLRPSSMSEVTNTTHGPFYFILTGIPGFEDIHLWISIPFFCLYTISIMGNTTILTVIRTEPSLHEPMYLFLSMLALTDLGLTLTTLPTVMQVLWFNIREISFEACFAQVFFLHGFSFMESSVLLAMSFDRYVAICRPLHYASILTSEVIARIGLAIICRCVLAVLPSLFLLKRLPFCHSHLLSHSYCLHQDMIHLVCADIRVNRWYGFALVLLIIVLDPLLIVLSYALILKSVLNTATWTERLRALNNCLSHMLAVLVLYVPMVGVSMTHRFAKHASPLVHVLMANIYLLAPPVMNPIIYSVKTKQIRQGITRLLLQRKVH
# Procedure, shortened: as §1
# [5] = target: T5, UniProt Q8VH21
# T5 sequence (whole entry): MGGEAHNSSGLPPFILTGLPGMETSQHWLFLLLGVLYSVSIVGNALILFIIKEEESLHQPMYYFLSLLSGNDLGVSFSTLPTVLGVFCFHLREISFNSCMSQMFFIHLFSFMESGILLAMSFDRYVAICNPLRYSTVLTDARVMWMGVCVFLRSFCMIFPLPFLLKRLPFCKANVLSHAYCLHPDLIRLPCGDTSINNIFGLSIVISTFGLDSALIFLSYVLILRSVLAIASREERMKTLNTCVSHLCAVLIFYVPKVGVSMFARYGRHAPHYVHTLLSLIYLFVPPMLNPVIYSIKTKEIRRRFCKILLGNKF
# Procedure, shortened: as §1
# [6] = target: T6, UniProt Q924H8
# T6 sequence (whole entry): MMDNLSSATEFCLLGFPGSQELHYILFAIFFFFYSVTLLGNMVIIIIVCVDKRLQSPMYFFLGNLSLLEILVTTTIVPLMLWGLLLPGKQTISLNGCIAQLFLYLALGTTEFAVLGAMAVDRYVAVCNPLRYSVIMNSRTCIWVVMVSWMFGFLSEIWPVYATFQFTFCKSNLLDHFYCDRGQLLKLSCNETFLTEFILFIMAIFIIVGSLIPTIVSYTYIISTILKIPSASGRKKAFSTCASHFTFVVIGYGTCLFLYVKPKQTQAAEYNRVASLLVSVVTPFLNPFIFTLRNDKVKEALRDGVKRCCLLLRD
# Procedure, shortened: as §1
# [7] = target: T7, UniProt Q8VGX8
# T7 sequence (whole entry): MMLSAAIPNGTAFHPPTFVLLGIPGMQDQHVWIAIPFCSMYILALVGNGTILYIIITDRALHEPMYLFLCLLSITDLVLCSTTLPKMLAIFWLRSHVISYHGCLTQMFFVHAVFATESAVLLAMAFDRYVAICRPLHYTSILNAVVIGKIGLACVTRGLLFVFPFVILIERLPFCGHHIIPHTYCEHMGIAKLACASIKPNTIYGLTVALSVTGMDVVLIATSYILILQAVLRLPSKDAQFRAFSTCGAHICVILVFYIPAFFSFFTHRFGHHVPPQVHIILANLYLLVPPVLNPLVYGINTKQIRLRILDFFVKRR
# Procedure, shortened: as §1
# [8] = target: T8, UniProt Q8VGY6
# T8 sequence (whole entry): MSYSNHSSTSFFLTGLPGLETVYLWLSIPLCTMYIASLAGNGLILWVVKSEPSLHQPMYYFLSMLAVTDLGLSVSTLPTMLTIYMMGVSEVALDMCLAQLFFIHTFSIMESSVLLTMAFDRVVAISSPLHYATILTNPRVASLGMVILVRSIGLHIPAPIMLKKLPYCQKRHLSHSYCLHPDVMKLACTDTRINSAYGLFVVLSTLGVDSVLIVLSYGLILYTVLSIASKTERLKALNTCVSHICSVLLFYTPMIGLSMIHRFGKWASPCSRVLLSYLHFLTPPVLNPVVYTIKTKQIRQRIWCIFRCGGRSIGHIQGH
# Procedure, shortened: as §1
# [9] = target: T9, UniProt Q8VH10
# T9 sequence (whole entry): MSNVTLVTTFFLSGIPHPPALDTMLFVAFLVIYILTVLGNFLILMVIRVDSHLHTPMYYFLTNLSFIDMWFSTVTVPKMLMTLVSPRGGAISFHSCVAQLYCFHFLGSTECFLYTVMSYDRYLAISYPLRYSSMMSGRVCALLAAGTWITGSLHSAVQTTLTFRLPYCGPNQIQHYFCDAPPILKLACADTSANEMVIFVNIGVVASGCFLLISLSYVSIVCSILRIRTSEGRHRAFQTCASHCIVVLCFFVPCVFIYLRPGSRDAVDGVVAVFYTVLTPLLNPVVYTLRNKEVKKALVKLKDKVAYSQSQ
# Procedure, shortened: as §1
# [10] = target: T10, UniProt Q9EPN9
# T10 sequence (whole entry): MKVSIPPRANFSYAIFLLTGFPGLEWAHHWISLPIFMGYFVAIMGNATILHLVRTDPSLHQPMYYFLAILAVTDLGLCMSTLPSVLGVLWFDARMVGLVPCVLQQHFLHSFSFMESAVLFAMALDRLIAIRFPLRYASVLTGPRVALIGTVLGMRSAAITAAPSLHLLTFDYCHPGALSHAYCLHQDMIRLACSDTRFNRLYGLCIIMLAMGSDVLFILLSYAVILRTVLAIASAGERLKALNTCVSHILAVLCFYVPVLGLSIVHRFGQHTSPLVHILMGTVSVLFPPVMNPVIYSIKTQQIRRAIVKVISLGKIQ
# Procedure, shortened: as §1
# [11] = target: UniProt Q9R0K2
# Procedure, shortened: as §1
# [12] = target: T11, UniProt Q9WU86
# T11 sequence (whole entry): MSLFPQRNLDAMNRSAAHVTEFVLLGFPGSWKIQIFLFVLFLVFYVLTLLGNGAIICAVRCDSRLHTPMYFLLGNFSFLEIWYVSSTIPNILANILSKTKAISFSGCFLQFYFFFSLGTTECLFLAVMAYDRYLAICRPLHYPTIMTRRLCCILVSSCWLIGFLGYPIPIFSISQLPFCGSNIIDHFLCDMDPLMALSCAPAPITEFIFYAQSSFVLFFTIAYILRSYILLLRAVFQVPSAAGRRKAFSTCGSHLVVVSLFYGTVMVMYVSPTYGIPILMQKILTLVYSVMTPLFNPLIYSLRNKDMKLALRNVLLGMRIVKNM
# Procedure, shortened: as §1
# [13] = target: T12, UniProt Q8VH18
# T12 sequence (whole entry): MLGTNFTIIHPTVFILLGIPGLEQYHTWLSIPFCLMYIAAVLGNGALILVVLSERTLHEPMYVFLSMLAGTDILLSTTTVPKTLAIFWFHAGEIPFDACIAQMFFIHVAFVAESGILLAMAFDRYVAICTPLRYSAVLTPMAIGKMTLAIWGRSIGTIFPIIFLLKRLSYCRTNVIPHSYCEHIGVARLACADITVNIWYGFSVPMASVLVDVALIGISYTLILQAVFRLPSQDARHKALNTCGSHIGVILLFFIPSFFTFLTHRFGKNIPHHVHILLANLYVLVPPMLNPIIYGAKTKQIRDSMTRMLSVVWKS
# Procedure, shortened: as §1
# [14] = target: T13, UniProt Q99NH4
# T13 sequence (whole entry): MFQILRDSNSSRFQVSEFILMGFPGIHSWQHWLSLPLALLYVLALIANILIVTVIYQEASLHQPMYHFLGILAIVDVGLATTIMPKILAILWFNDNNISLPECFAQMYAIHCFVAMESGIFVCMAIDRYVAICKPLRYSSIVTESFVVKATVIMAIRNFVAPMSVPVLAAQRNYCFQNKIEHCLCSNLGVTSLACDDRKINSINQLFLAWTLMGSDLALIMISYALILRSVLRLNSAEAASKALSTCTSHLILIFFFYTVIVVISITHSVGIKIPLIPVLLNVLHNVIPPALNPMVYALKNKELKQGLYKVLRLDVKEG
# Procedure, shortened: as §1
# [15] = target: T14, UniProt Q9WU94
# T14 sequence (whole entry): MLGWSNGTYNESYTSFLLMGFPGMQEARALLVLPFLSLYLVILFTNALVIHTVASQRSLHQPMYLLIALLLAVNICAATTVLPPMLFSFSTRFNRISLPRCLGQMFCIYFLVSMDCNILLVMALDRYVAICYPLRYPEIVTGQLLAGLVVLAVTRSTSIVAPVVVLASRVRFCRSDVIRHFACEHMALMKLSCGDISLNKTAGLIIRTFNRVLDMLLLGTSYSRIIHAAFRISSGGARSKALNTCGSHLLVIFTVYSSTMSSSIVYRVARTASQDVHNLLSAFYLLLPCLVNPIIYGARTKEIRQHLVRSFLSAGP
# Procedure, shortened: as §1
# Chain of UniProt Q9R0K2 (Q9R0K2 as listed by the source): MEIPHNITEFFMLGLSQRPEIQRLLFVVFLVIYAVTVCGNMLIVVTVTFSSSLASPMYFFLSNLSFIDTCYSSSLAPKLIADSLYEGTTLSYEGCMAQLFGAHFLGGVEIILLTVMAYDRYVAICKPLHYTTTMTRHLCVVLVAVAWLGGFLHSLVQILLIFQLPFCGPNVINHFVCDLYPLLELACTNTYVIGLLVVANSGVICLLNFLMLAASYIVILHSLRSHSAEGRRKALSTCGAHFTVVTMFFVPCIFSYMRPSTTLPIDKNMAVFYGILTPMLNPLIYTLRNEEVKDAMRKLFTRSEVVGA
smiles,measurement,setting,value
Cc1occc1SSc1ccoc1C,odorant receptor agonist call,[1],inactive
same,odorant receptor agonist call,[2],inactive
same,odorant receptor agonist call,[3],inactive
same,odorant receptor agonist call,[4],inactive
same,odorant receptor agonist call,[5],inactive
same,odorant receptor agonist call,[6],inactive
CCC=CCCC=CC=O,odorant receptor agonist call,[1],inactive
same,odorant receptor agonist call,[2],inactive
same,odorant receptor agonist call,[3],inactive
same,odorant receptor agonist call,[4],inactive
same,odorant receptor agonist call,[5],inactive
same,odorant receptor agonist call,[6],inactive
CC=CC(=O)C1=C(C)CCCC1(C)C,odorant receptor agonist call,[1],inactive
same,odorant receptor agonist call,[2],inactive
same,odorant receptor agonist call,[3],inactive
same,odorant receptor agonist call,[4],inactive
same,odorant receptor agonist call,[5],inactive
same,odorant receptor agonist call,[6],inactive
CC(=O)C=CC1=C(C)CCCC1(C)C,odorant receptor agonist call,[1],inactive
same,odorant receptor agonist call,[2],inactive
same,odorant receptor agonist call,[3],inactive
same,odorant receptor agonist call,[4],inactive
same,odorant receptor agonist call,[5],inactive
same,odorant receptor agonist call,[6],inactive
O=c1ccc2ccccc2o1,odorant receptor agonist call,[7],inactive
same,odorant receptor agonist call,[8],inactive
same,odorant receptor agonist call,[1],inactive
same,odorant receptor agonist call,[2],inactive
same,odorant receptor agonist call,[9],inactive
same,odorant receptor agonist call,[4],inactive
same,odorant receptor agonist call,[10],inactive
same,odorant receptor agonist call,[11],inactive
same,odorant receptor agonist call,[12],active
CCCCC=O,odorant receptor agonist call,[1],inactive
same,odorant receptor agonist call,[2],inactive
same,odorant receptor agonist call,[3],inactive
same,odorant receptor agonist call,[13],inactive
same,odorant receptor agonist call,[4],inactive
same,odorant receptor agonist call,[5],inactive
same,odorant receptor agonist call,[6],inactive
same,odorant receptor agonist call,[14],inactive
same,odorant receptor agonist call,[15],inactive
CCC(C)c1nccnc1OC (stereo not given),odorant receptor agonist call,[1],inactive
same,odorant receptor agonist call,[2],inactive
same,odorant receptor agonist call,[3],inactive
same,odorant receptor agonist call,[4],inactive
same,odorant receptor agonist call,[5],inactive
same,odorant receptor agonist call,[6],inactive
CC(=O)OCc1ccc2c(c1)OCO2,odorant receptor agonist call,[1],inactive
same,odorant receptor agonist call,[2],inactive
same,odorant receptor agonist call,[3],inactive
same,odorant receptor agonist call,[4],inactive
same,odorant receptor agonist call,[5],inactive
same,odorant receptor agonist call,[6],inactive
CC(C)=CCCC(C)=CCOC(=O)C(C)C,odorant receptor agonist call,[1],inactive
same,odorant receptor agonist call,[2],inactive
same,odorant receptor agonist call,[3],inactive
same,odorant receptor agonist call,[4],inactive
same,odorant receptor agonist call,[5],inactive
same,odorant receptor agonist call,[6],inactive
